Bounds are passed on as bounds.

The target of experiment [1] is T1, GABA transporter 4 (Mus musculus, UniProt P31650).
T1 sequence (P31650 whole entry): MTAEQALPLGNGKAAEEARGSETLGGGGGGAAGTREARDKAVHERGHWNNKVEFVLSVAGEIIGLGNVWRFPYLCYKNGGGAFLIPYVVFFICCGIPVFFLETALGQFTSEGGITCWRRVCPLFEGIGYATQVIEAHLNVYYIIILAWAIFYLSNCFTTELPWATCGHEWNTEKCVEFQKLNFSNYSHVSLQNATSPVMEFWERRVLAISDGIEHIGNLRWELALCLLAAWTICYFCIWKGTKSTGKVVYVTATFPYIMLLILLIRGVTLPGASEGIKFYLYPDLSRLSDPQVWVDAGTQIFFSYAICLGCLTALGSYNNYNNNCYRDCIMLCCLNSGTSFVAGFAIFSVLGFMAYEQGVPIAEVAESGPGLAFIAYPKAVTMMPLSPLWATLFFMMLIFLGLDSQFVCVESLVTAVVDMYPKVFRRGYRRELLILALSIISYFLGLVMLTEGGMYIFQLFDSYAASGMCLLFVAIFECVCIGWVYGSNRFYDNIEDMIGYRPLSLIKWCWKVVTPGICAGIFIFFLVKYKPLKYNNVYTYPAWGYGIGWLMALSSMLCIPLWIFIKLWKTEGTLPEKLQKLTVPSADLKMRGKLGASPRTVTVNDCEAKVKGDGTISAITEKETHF
The experiment in a line: Inhibition of [3H]GABA uptake at mouse GAT4 expressed in HEK293 cells after 3 mins by scintillation counting analysis. The experiment is classed as cell-based. In a few lines:
(§1)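 Uptake measured in primary mouse cortical astrocyte or neuron cultures, or in cells stably overexpressing the respective recombinant mGAT. Cells were incubated at 37 °C in phosphate-buffered saline with [3H]GABA (1 μCi/mL), 1 μM GABA and increasing inhibitor concentrations. After 3 min, uptake was stopped by automated washing. Cells were solubilized in scintillant, radioactivity was counted, and inhibition curves were analyzed.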

The target in experiment [2] is T2, GABA transporter 2 (Mus musculus, UniProt P31651).
T2 sequence (P31651 whole entry): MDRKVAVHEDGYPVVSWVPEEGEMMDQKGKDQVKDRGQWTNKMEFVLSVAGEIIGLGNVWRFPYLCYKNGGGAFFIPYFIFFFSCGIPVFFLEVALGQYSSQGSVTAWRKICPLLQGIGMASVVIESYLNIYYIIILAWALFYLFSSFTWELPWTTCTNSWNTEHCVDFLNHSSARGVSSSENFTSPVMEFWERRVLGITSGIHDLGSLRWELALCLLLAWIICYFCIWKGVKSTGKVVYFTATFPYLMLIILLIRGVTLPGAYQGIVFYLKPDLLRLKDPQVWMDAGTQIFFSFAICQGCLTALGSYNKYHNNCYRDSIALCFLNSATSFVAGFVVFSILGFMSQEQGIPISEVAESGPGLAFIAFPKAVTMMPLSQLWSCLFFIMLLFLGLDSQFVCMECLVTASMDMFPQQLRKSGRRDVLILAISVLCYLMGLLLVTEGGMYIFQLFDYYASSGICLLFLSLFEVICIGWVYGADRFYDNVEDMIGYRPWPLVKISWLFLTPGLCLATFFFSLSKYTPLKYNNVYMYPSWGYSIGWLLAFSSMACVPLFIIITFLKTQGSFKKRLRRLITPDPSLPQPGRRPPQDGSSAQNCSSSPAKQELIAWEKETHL
The experiment in a line: Inhibition of [3H]GABA uptake at mouse GAT2 expressed in HEK293 cells after 3 mins by scintillation counting analysis. In kind it is cell-based. In a few lines: as §1

Experiment [3] deals with T3, GABA transporter 3 (Mus musculus, UniProt P31649).
T3 sequence (P31649 whole entry): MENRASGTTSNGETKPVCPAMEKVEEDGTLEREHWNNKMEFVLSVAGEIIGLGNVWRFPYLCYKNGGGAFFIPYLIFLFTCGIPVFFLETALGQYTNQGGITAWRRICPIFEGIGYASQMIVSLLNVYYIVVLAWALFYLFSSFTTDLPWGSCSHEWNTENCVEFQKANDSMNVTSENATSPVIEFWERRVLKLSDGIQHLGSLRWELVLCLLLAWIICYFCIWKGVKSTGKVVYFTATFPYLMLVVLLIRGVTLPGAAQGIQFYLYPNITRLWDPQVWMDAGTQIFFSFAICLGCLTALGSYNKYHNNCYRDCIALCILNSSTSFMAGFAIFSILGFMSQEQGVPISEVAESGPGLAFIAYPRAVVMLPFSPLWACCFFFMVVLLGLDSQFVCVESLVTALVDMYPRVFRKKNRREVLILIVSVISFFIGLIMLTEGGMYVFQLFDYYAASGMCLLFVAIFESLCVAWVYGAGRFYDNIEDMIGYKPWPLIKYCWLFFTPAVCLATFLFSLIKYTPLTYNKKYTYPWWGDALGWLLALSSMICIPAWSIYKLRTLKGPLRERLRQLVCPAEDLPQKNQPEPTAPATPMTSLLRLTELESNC
The experiment in a line: Inhibition of [3H]GABA uptake at mouse GAT3 expressed in HEK293 cells after 3 mins by scintillation counting analysis. In kind it is cell-based. An outline of the steps: as §1

Experiment [4] deals with Sodium- and chloride-dependent GABA transporter 1 (Mus musculus, UniProt P31648). The experiment in a line: Inhibition of [3H]GABA uptake at mouse GAT1 expressed in HEK293 cells after 3 mins by scintillation counting analysis. The experiment is classed as cell-based. In a few lines: as §1
Experiment [5] deals with Mus musculus. The experiment in a line: Anticonvulsant activity in ip dosed audiogenic seizure susceptible Frings mouse model after 15 mins. The experiment is classed as functional.
Experiment [6] has as its target GABA transporter (Mus musculus). Briefly: Inhibition of [3H]GABA uptake in mouse astrocytes after 3 mins by scintillation counting analysis.
Experiment [7] shares this target. Briefly: Inhibition of [3H]GABA uptake in mouse neurons after 3 mins by scintillation counting analysis.
The subject of experiment [8] is Mus musculus. Briefly: Anticonvulsant activity in ip dosed audiogenic seizure susceptible Frings mouse model after 60 mins. In kind it is functional. Particulars: 1 h.

As to `Cc1ccsc1C(=CCCN(C)C1CCC=C1C(=O)O)c1sccc1C` (centres undefined), the IC50 in experiment [1] (read-out: IC50) is above 300 µM; in experiment [2], 50 µM; in experiment [3] (read-out: IC50) it was above 300 µM; in experiment [4], 17 µM.
With `CNC1CCCC=C1C(=O)O` (centres undefined), the IC50 in experiment [1] (read-out: IC50) is above 1000 µM; in experiment [3] (read-out: IC50) it was above 1000 µM; in experiment [4] it was 423 µM.
For the compound `Cc1ccsc1C(=CCCN(C)[C@@H]1CCCC[C@@H]1C(=O)O)c1sccc1C` (relative stereo), the IC50 in experiment [1] (read-out: IC50) is above 300 µM; in experiment [2] it was 50 µM; in experiment [3] (read-out: IC50), 281 µM; in experiment [3] (read-out: pIC50 (converted)), 3550 µM; in experiment [4] it was above 300 µM.
Regarding `CNC1C2C=CC(C2)C1C(=O)O` (centres undefined), the IC50 in experiment [1] (read-out: IC50), in experiment [3] (read-out: IC50) and in experiment [4] was above 500 µM each time.
The term ED50 denotes the dose at which the effect has come halfway, by size or by number of responders. A higher ED50 goes with a need for a large dose. `Cc1ccsc1C(=CCCN(C)C1CCCC=C1C(=O)O)c1sccc1C` (centres undefined): the IC50 was 286 µM in experiment [1] (read-out: IC50); 3470 µM in experiment [1] (read-out: pIC50 (converted)); 45 µM in experiment [2]; above 300 µM in experiment [3] (read-out: IC50); 307 µM in experiment [4]. In addition, it took a dose of 20.4 mg/kg to reach the 50% effect level in experiment [5] (ED50).
Turning to `CN[C@@H]1CCCC[C@H]1C(=O)O` (relative stereo), the IC50 in experiment [1] (read-out: IC50) is above 3000 µM; in experiment [2] it was above 3000 µM; in experiment [3] (read-out: IC50) it was above 3000 µM; in experiment [6], above 300 µM; in experiment [7], above 300 µM; in experiment [4], above 3000 µM.
`CNC1CCCc2onc(O)c21` (centres undefined): the IC50 was above 3000 µM in experiment [1] (read-out: IC50); above 3000 µM in experiment [2]; above 3000 µM in experiment [3] (read-out: IC50); 48 µM in experiment [6]; 405 µM in experiment [7]; 450 µM in experiment [4].
For the compound `Cc1ccsc1C(=CCCN(C)C1C2C=CC(C2)C1C(=O)O)c1sccc1C` (centres undefined), the IC50 in experiment [1] (read-out: IC50) was above 300 µM; in experiment [2] it was 144 µM; in experiment [3] (read-out: IC50) it was above 300 µM; in experiment [4], 40 µM.
As to `Cc1ccsc1C(=CCCN(C)[C@H]1CCCC[C@@H]1C(=O)O)c1sccc1C` (relative stereo), the IC50 in experiment [1] (read-out: IC50) is above 300 µM; in experiment [2] it was 36 µM; in experiment [3] (read-out: IC50) it was above 300 µM; in experiment [4], 273 µM.
On to `Cc1ccsc1C(=CCCN(C)C1CCCc2o[nH]c(=O)c21)c1sccc1C` (centres undefined), for which the IC50 in experiment [1] (read-out: IC50) was above 300 µM; in experiment [3] (read-out: IC50), above 300 µM; in experiment [4] it was 7 µM.
Regarding `Cc1ccsc1C(=CCCN1CCC[C@@H](C(=O)O)C1)c1sccc1C` [TIAGABINE], the IC50 was 800 µM in experiment [1] (read-out: IC50), above 300 µM in experiment [3] (read-out: IC50) and 0.8 µM in experiment [4]. Also, the 50% effect level in experiment [8] (ED50) was put at a dose of 1.1 mg/kg.
As for `CN[C@H]1CCCC[C@H]1C(=O)O` (relative stereo), the IC50 in experiment [1] (read-out: IC50) is above 3000 µM; in experiment [2], above 3000 µM; in experiment [3] (read-out: IC50) it was above 3000 µM; in experiment [6] it was above 300 µM; in experiment [7] it was above 300 µM; in experiment [4] it was above 3000 µM.

The values are drawn from ChEMBL document CHEMBL2321777, “Selective mGAT2 (BGT-1) GABA uptake inhibitors: design, synthesis, and pharmacological characterization” (J Med Chem, 2013).
